Results as given in ChEMBL document CHEMBL1151906, “Discovery and structure-activity relationships of pentanedioic acid diamides as potent inhibitors of 11beta-hydroxysteroid dehydrogenase type I” (Bioorg Med Chem Lett, 2009).
pIC50: −log10 of the molar value. Values after ≈ are worked out from the molar mass of the structure shown.

How the values were obtained:
[1] = molecular target: T1, 11-beta-hydroxysteroid dehydrogenase 1 (Homo sapiens, UniProt P28845); assay: Inhibition of human recombinant 11beta-HSD1 expressed in Escherichia coli assessed as cortisol level after 150 mins by HTRF assay
Target sequence in this assay (P28845 whole entry): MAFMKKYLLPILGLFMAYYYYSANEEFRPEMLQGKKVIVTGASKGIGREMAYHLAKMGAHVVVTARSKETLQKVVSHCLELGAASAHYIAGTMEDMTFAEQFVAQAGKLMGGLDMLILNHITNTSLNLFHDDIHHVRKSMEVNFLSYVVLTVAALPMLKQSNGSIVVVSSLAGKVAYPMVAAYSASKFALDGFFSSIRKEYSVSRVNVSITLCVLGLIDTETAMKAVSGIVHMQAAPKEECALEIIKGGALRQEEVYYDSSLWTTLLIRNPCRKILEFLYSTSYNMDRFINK

[2] = Half life in rat plasma at 0.2 mg/kg, iv and 0.5 mg/kg, po; type: ADME, organism-based
Summary of the method: (§1)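 Male rats given a low-dose cassette (cocktail): 0.2 mg/kg i.v. and 0.5 mg/kg p.o.; plasma PK parameters are means of 3 rats. Unchanged drug recovered in faeces collected 0–24 h after each route.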

[3] = molecular target: T2, 11-beta-hydroxysteroid dehydrogenase type 2 (Homo sapiens, UniProt P80365); assay: Inhibition of human recombinant 11beta-HSD2 expressed in Escherichia coli assessed as cortisol level after 60 mins by HTRF assay
T2 sequence (P80365 whole entry): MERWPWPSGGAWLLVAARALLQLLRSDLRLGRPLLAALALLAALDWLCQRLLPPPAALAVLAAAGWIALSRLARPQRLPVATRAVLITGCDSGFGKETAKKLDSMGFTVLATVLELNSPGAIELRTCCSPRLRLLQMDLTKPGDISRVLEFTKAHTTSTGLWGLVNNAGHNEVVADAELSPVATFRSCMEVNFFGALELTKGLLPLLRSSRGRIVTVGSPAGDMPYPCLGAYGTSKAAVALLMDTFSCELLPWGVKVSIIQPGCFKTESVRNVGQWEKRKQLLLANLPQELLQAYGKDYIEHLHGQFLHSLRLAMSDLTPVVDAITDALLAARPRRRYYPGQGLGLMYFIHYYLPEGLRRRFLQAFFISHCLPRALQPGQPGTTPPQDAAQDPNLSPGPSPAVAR
Summary of the method: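 Enzyme is recombinant human 11β-HSD2 (E. coli-expressed) in 50 mM Tris pH 7.8 with 1 mM MgCl2 and 0.5 mM NAD. Reaction starts with 20 nM cortisol, runs at room temperature, and is stopped with carbenoxolone 10 µM. Cortisol is quantified by HTRF.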

[4] = molecular target: 11-beta-hydroxysteroid dehydrogenase 1 (Rattus norvegicus, UniProt P16232); assay: Inhibition of 11beta-HSD1 in rat liver microsome; type: microsomes
Sequence of 11-beta-hydroxysteroid dehydrogenase 1 (Rattus norvegicus, UniProt P16232) (P16232 whole entry): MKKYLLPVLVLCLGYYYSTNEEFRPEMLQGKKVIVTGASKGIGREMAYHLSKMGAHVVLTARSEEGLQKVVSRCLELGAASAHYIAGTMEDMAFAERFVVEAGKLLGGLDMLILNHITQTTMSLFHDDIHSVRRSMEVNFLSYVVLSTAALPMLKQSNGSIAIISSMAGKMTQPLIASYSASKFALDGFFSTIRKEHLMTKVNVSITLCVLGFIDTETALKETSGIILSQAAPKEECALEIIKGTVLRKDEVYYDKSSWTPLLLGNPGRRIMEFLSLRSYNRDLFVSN
Summary of the method: (§2)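 Liver microsome fractions (2.5 µg) used as the enzyme source. Run in 30 mM Hepes pH 7.4 with 1 mM EDTA, 1 mM G-6P and cortisone/NADPH (200 nM/200 µM). Incubated 150 min at 37 °C, stopped with 18β-glycyrrhetinic acid, cortisol read by HTRF.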

[5] = Solubility in water; type: physicochemical
[6] = Clearance in rat at 0.2 mg/kg, iv and 0.5 mg/kg, po; type: ADME, organism-based; conditions: in vivo; summary of the method: as §1
[7] = Drug absorption in rat assessed as recovery of unchanged drug in feces at 0.2 mg/kg, iv after 24 hrs; type: ADME, organism-based; design: dose 0.2 mg/kg, route intravenous; conditions: faeces, read-out: Drug uptake; summary of the method: as §1
[8] = Volume of distribution at steady state in rat at 0.2 mg/kg, iv and 0.5 mg/kg, po; type: ADME, organism-based; conditions: in vivo, read-out: Vdss; summary of the method: as §1
[9] = Drug absorption in rat assessed as recovery of unchanged drug in feces at 0.5 mg/kg, po after 24 hrs; type: ADME, organism-based; design: dose 0.5 mg/kg, route oral; conditions: faeces, read-out: Drug uptake; summary of the method: as §1
[10] = Protein binding in human serum; type: ADME, cell-free; conditions: read-out: PB (converted)
[11] = molecular target: T3, 11-beta-hydroxysteroid dehydrogenase 1 (Mus musculus, UniProt P50172); assay: Inhibition of 11beta-HSD1 in mouse 3T3L1 cells assessed as cortisol level by HTRF assay; type: cell-based, 3T3-L1
T3 sequence (P50172 whole entry): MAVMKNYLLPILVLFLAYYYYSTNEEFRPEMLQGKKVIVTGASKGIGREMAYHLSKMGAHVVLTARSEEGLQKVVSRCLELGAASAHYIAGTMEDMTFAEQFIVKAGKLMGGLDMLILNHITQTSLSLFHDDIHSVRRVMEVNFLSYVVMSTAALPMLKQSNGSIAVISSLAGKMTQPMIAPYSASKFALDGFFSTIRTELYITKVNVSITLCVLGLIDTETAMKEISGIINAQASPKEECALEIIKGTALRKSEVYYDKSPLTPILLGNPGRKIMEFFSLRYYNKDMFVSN
Summary of the method: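 3T3L1 cells differentiated 5 days into adipocytes, then cultured 4 days before 150 min exposure to compound (10^-5–10^-7 M). Cortisol in the culture supernatant is measured by HTRF to give 11β-HSD1 activity.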

[12] = Bioavailability in rat at 0.2 mg/kg, iv and 0.5 mg/kg, po; type: ADME, organism-based; conditions: in vivo; summary of the method: as §1
[13] = molecular target: T3, 11-beta-hydroxysteroid dehydrogenase 1; assay: Inhibition of 11beta-HSD1 in mouse liver microsome; summary of the method: as §2
[14] = molecular target: T1, 11-beta-hydroxysteroid dehydrogenase 1; conditions: at 1 µM
Target sequence in this assay (P28845 whole entry, looked up): as the sequence (P28845 whole entry) above

[15] = molecular target: T1, 11-beta-hydroxysteroid dehydrogenase 1; assay: Inhibition of human 11beta-HSD1
Target sequence in this assay (P28845 whole entry): as above

`CC(C)(CC(=O)NC1CC1)CC(=O)N[C@H]1C2CC3CC1C[C@](C(=O)O)(C3)C2` gave a pIC50 [1] of under 6.00.
`CC(C)(CC(=O)NC1CC1)CC(=O)N[C@H]1C2CC3CC1C[C@](O)(C3)C2` showed a half-life [2] of 72 min, a pIC50 [3] of under 5.00 and a pIC50 [4] of 6.01. For the same compound, the solubility [5] was 597 µg/mL (≈ 1710 µM), the clearance [6] was 30 mL/min/kg and the dose excreted at 24 h [7] was 20%. For the same compound, the pIC50 [1] was 8.10, the Vd [8] was 2.7 L/kg and the dose excreted at 24 h [9] was 22%. It also gave a fraction unbound [10] of 0.6, a pIC50 [11] of over 7.00 and a bioavailability [12] of 30%. For the same compound, the pIC50 [13] was 7.06.
For `CN1CCN(C(=O)CC2(CC(=O)O)CCCC2)CC1`, the inhibition [14] was 0%.
In the case of `O=C(O)CC1(CC(=O)NCc2ccc(F)cc2Cl)CCCC1`, the pIC50 [15] was 5.92.
`CC(C)(CC(=O)NC1CC1)CC(=O)N[C@H]1C2CC3CC1C[C@](C(N)=O)(C3)C2` gave a half-life [2] of 36 min, a pIC50 [3] of under 5.00 and a pIC50 [4] of 7.51. For the same compound, the solubility [5] was 491 µg/mL (≈ 1310 µM), the clearance [6] was 55 mL/min/kg and the dose excreted at 24 h [7] was 24%. It also gave a pIC50 [1] of 8.10, a Vd [8] of 3.1 L/kg and a dose excreted at 24 h [9] of 50%. The fraction unbound [10] was over 0.8, the pIC50 [11] was over 6.00 and the bioavailability [12] was 10%. The pIC50 [13] was 8.00.
For `CC(C)(CC(=O)NC1CC1)CC(=O)N[C@H]1C2CC3CC1C[C@@](O)(C3)C2`, the pIC50 [1] was 6.26.
Work on `O=C(CCCC(=O)NC1C2CC3CC(C2)CC1C3)NC1CC1` (stereo unspecified) yielded a pIC50 [1] of under 6.00.
